Converted amounts (≈) assume the structure as drawn. Where only a bound is given, the exact number is not on record here.

Data set [1] addresses T1, Glucose-dependent insulinotropic receptor (Mus musculus) (UniProt Q7TQP3).
T1 sequence (whole entry): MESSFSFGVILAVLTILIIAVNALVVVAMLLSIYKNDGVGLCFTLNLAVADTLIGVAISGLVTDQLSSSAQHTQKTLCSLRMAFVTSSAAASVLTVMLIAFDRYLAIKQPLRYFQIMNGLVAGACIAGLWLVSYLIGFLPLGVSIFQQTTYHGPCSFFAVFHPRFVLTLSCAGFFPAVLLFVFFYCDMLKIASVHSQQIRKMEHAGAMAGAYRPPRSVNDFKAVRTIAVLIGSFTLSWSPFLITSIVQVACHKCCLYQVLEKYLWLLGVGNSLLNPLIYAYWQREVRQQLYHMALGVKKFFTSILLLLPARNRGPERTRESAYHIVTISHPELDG
As to the kind of experiment: Agonist activity at mouse GPR119 expressed in CHO cells co-expressing Galpha15 assessed as increase in intracellular cAMP level after 60 mins by HTRF assay relative to control. It counts as functional, cell-based. The essentials:
(§1)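 EC50 values are means of at least 2 independent experiments, with a few single determinations. Maximal response is reported as the percentage of cAMP stimulation at the maximal dose tested, normalised to an internal agonist control set as 100%.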

Data set [2] concerns the target T2, Glucose-dependent insulinotropic receptor (Homo sapiens, UniProt Q8TDV5).
T2 sequence (Q8TDV5 whole entry): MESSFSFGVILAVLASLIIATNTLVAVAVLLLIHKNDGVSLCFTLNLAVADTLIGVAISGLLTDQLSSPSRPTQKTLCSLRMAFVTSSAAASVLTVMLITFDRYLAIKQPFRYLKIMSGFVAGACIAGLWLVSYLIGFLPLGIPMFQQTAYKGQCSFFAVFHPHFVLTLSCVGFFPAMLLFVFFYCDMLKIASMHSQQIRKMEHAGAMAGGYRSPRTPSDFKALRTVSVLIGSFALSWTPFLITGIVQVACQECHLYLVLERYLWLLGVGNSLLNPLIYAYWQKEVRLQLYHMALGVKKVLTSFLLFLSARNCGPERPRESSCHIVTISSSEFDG
As to the kind of experiment: Agonist activity at human GPR119 expressed in HEK293 cells assessed as increase in intracellular cAMP level after 60 mins by HTRF assay. In kind it is functional, cell-based. In short, it runs like this: (§2)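 cAMP stimulation is also given as % control at the top concentration, relative to an internal agonist control set at 100% cAMP stimulation. EC50 values are means of at least 2 independent experiments, except for two compounds.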

In data set [3] the target is T3, Glucose-dependent insulinotropic receptor (Mus musculus, UniProt Q7TQP3).
T3 sequence (Q7TQP3 whole entry): T1 sequence (whole entry)
Briefly: Agonist activity at mouse GPR119 expressed in CHO cells co-expressing Galpha15 assessed as increase in intracellular cAMP level after 60 mins by HTRF assay. In kind it is functional, cell-based. In short, it runs like this: as §2

A short description of data set [4]: Kinetic solubility in fasted state simulated intestinal fluid at pH 6.5. It counts as physicochemical. The following applies: read-out: Kinetic_solubility.
Data set [5] concerns the target T4, Voltage-gated inwardly rectifying potassium channel KCNH2 (Homo sapiens, UniProt Q12809). As to the kind of experiment: Inhibition of human ERG by PatchXpress method.
The target of data set [6] is T5, Glucose-dependent insulinotropic receptor (Homo sapiens) (UniProt Q8TDV5).
T5 sequence (whole entry): T2 sequence (Q8TDV5 whole entry)
Briefly: Agonist activity at human GPR119 expressed in HEK293 cells assessed as increase in intracellular cAMP level after 60 mins by HTRF assay relative to control. It counts as functional, cell-based. The essentials:
as §1

The target in data set [7] is T4, Voltage-gated inwardly rectifying potassium channel KCNH2.
A short description of data set [8]: Half life in Wistar Han rat at 0.5 mg/kg, iv by LC-MS/MS analysis. It counts as ADME, organism-based. The following applies: in vivo.
The nature of data set [9]: Solubility in fasted state simulated intestinal fluid using crystalline compound by equilibration method. In kind it is physicochemical.
Data set [10] is described as follows: Fraction unbound in rat plasma. In kind it is ADME, cell-free.
Data set [11] in a line: Oral bioavailability in Beagle dog by LC-MS/MS analysis. In kind it is ADME, organism-based, Canis lupus familiaris. The following applies: in vivo.
The nature of data set [12]: Ratio of drug level in C57BL/6 Tac mouse blood to plasma at 0.1 mg/kg, po via gavage measured at 90 mins post dose. It counts as ADME, organism-based. Conditions: blood and plasma.
Data set [13] in a line: Intrinsic clearance in human liver microsomes. In kind it is ADME, microsome. The following applies: read-out: CLH.
The nature of data set [14]: Plasma clearance in Beagle dog at 0.5 mg/kg, iv by LC-MS/MS analysis. It counts as ADME, organism-based, Canis lupus familiaris.
Data set [15] in a line: Lipophilicity, log D of the compound at pH 7 by HPLC method. In kind it is physicochemical. The following applies: buffer.
The nature of data set [16]: Plasma clearance in Wistar Han rat at 0.5 mg/kg, iv by LC-MS/MS analysis. In kind it is ADME, organism-based.
Data set [17] can be described thus: Half life in rhesus monkey at 0.5 mg/kg, iv by LC-MS/MS analysis. The following applies: in vivo. It counts as ADME, organism-based, Macaca mulatta.
Data set [18] is described as follows: Volume of distribution in Wistar Han rat at 0.5 mg/kg, iv by LC-MS/MS analysis. In kind it is ADME, organism-based. The following applies: in vivo.
The nature of data set [19]: Oral bioavailability in rhesus monkey by LC-MS/MS analysis. In kind it is ADME, organism-based, Macaca mulatta. Conditions: in vivo.
The nature of data set [20]: Fraction unbound in rhesus monkey plasma. In kind it is ADME, cell-free, Macaca mulatta.
For another data set, the system named is Mus musculus. Briefly: Antidiabetic activity in C57BL/6 Tac mouse assessed as maximum decrease in blood glucose AUC administered via oral gavage 30 mins prior to oral glucose load measured at 20 to 60 mins post glucose challenge by OGTT. It counts as functional. The following applies: C57BL/6, po, read-out: MED. In short, it runs like this: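 Eleven-week-old lean C57BL/6 Tac mice (n = 8/group) were fasted overnight and dosed by oral gavage in PEG400/23.5% HPBCD (15/85 v/v). Oral glucose (3 g/kg) was given 30 min later. Tail-nick glucometer glucose at 0, 20, 40, 60 min; glucose AUC per mouse, expressed as % change vs vehicle, with t-test or one-way ANOVA. Dose titration gave the minimal dose for maximal efficacy.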

The nature of data set [21]: Drug uptake in C57BL/6 Tac mouse blood at 0.1 mg/kg, po via gavage measured at 90 mins post dose. Conditions: whole blood, read-out: Drug uptake. It counts as ADME, organism-based. The essentials:
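Blood drug concentration was taken at 90 min after an oral 0.1 mpk dose in mice, within oGTT dose-titration PK/PD studies.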

A short description of data set [22]: Fraction unbound in dog plasma. It counts as ADME, cell-free, Canis lupus familiaris.
Data set [23] is described as follows: Volume of distribution in Beagle dog at 0.5 mg/kg, iv by LC-MS/MS analysis. In kind it is ADME, organism-based, Canis lupus familiaris. The following applies: in vivo.
The target in data set [24] is T6, Nuclear receptor subfamily 1 group I member 2 (Homo sapiens, UniProt O75469).
T6 sequence (O75469 whole entry): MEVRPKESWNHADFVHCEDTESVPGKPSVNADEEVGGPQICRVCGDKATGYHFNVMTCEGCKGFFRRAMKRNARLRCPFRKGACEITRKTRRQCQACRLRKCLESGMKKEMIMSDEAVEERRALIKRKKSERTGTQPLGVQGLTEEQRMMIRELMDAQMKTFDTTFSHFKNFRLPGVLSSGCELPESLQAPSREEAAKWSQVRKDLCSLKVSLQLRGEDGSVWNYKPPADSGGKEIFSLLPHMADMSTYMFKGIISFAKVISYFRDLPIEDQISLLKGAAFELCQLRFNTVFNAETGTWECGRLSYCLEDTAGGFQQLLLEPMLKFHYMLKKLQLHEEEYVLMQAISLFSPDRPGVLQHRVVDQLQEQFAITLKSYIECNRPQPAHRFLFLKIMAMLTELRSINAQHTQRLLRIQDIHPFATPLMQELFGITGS
As to the kind of experiment: Activity at human PXR. In kind it is ADME.

Data set [25] can be described thus: Plasma clearance in rhesus monkey at 0.5 mg/kg, iv by LC-MS/MS analysis. In kind it is ADME, organism-based, Macaca mulatta.
For data set [26], the system named is Rattus norvegicus. Briefly: Unbound clearance in Wistar Han rat at 0.5 mg/kg, iv by LC-MS/MS analysis. In kind it is ADME, organism-based. Conditions: in vivo.
Data set [27] in a line: Agonist activity at rhesus monkey GPR119. Also noted: species or system Macaca mulatta.
Data set [28] in a line: Intrinsic clearance in rat liver microsomes. It counts as ADME, microsome. Conditions: read-out: CLH.
Data set [29] can be described thus: Volume of distribution in rhesus monkey at 0.5 mg/kg, iv by LC-MS/MS analysis. In kind it is ADME, organism-based, Macaca mulatta. The following applies: in vivo.
Data set [30] concerns Rattus norvegicus. Briefly: Unbound volume of distribution in Wistar Han rat at 0.5 mg/kg, iv by LC-MS/MS analysis. It counts as ADME, organism-based. The following applies: in vivo.
Data set [31] is described as follows: Intrinsic clearance in rhesus monkey liver microsomes. In kind it is ADME, Macaca mulatta, microsome. The following applies: read-out: CLH.
The next data set deals with Cytochrome P450 3A4 (Homo sapiens, UniProt P08684). Briefly: Inhibition of CYP3A4 (unknown origin). It counts as ADME.
A short description of data set [32]: Intrinsic clearance in dog liver microsomes. In kind it is ADME, Canis lupus familiaris, microsome. Conditions: read-out: CLH.
Data set [33] in a line: Half life in Beagle dog at 0.5 mg/kg, iv by LC-MS/MS analysis. It counts as ADME, organism-based, Canis lupus familiaris. Conditions: in vivo.
The nature of data set [34]: Fraction unbound in human plasma. In kind it is ADME, cell-free.
Data set [35] is described as follows: Oral bioavailability in Wistar Han rat by LC-MS/MS analysis. It counts as ADME, organism-based. Conditions: in vivo.

T4 sequence (Q12809 whole entry): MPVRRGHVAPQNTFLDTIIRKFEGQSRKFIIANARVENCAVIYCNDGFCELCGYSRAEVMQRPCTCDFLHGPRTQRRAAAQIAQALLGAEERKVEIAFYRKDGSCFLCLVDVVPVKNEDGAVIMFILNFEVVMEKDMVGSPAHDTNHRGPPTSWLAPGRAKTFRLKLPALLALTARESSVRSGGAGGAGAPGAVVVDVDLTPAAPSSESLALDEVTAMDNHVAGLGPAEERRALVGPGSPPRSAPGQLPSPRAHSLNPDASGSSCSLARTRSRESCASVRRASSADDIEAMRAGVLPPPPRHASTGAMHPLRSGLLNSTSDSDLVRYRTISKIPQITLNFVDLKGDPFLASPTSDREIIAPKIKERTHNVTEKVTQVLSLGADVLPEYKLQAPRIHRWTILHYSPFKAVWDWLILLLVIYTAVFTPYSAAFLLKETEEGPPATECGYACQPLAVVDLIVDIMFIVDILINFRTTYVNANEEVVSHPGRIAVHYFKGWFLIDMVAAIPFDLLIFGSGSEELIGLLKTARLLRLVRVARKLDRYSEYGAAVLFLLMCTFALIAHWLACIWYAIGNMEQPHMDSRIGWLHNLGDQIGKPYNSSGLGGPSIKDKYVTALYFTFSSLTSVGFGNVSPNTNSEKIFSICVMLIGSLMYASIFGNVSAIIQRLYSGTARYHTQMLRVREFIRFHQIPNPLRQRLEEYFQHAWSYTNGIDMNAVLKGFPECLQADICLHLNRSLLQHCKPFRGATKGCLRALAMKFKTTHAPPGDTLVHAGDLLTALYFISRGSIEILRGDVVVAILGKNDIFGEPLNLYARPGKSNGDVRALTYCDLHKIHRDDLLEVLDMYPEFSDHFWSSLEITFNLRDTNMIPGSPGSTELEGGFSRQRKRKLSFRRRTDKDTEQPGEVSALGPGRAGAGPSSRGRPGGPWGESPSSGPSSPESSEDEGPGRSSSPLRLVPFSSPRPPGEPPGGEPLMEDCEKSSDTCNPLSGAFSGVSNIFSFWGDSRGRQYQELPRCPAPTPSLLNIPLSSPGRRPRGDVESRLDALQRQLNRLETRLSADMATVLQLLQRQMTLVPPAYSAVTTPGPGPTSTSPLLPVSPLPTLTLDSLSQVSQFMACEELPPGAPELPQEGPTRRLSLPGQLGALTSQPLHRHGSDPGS
Cytochrome P450 3A4, sequence (P08684 whole entry): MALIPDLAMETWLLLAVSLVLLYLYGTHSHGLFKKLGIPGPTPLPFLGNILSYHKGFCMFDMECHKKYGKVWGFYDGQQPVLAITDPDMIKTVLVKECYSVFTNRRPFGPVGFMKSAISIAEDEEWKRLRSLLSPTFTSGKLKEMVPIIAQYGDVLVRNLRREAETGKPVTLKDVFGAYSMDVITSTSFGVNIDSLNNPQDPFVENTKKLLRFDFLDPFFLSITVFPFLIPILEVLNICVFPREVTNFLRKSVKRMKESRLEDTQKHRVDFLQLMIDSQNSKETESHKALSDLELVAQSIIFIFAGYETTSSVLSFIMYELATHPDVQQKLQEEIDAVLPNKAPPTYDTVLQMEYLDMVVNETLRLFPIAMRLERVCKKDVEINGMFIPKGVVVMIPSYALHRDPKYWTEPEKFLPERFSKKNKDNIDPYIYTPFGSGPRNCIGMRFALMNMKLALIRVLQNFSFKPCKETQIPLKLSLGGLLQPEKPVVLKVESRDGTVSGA

Consider `CC1(OC(=O)N2CCC([C@H]3C[C@H]3CCOc3ccc(CC(=O)N4CCC4)c(F)c3)CC2)CC1`, for which the results for the Activity in data set [1] and in [6] were 115% and 127%, respectively. Besides, the EC50 was determined as 0.0033 µM in [2] and 0.0066 µM in [3]. The solubility kinetic in [4] is 138 µM (≈ 63.3 µg/mL). Also, the figures for the half-maximal inhibitory concentration (IC50) in data set [5] and in data set [7] were 8.6 µM and 23 µM, respectively. Besides, the half-life in data set [8] was 1.6 h.

As for `COCc1cnc(N2CCC([C@H]3C[C@H]3CCOc3cc(F)c(CC(=O)N4CCC4)c(F)c3)CC2)nc1`, the Activity in data set [1] amounted to 116%; in [6] it was 91%. In [9], the solubility (thermodynamic) was 51 µg/mL (≈ 102 µM). Further, the 50% effective concentration (EC50) in [2] is 0.0002 µM; in [24], greater than 30 µM; in data set [3], 0.0008 µM; in data set [27], 0.0001 µM. In addition, the free fraction (fraction unbound) turned out to be 0.067 in [10], 0.08 in data set [20], 0.055 in [22] and 0.038 in [34]. Moreover, the bioavailability in [11] was found to be 55%; in data set [19] it was 44%; in [35], 80%. In data set [12], the blood plasma ratio at 1.5 h is 0.55. For the same compound, the CLint scaled in data set [13] was determined as 39 mL/min/kg; in data set [28], 189 mL/min/kg; in data set [31] it was 44 mL/min/kg; in data set [32] it was 39 mL/min/kg. In addition, the clearance in [14] stood at 2 mL/min/kg; in data set [16], 29 mL/min/kg; in data set [25] it was 14 mL/min/kg. In data set [15], the pH-dependent lipophilicity (logD) is 4.1. For the same compound, the half-life in [17] is 7.6 h; in data set [33] it was 29 h; in [8], 3.5 h. Besides, the values for the Vd in [18], in [23] and in data set [29] were 4.8 L/kg, 4.3 L/kg and 3.5 L/kg, respectively. In addition, the minimal effective dose with Mus musculus came to 0.1 mg/kg. Also, in [21], the concentration at 1.5 h was 10 nM. Further, in [4], the solubility kinetic is 139 µM (≈ 69.6 µg/mL). Also, in the data set on Rattus norvegicus [26], the CL free was found to be 430 mL/min/kg. The Vdu in the data set with Rattus norvegicus [30] amounted to 72 L/kg. Further, the IC50 in data set [5] was 12 µM; in data set [7], 9.1 to 9.2 µM; on Cytochrome P450 3A4, greater than 50 µM.

The record behind these values is ChEMBL document CHEMBL3994654, “Discovery of phenyl acetamides as potent and selective GPR119 agonists” (Bioorg Med Chem Lett, 2017).
